Screening data from PubChem.
Casp6 inh: human caspase-6 inhibitors, primary screen, biochemical, VEID-R110 fluorescence, single point, set 2 | P55212 | purified caspase-6, Z-VEID-R110 cleavage fluorescence | inhibition, % at 12.5 µM | 350,000 compounds, 0.53% hits;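 active = mean inhibition across replicates at least about 35%, with every replicate also reaching that limit, limit read from the data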;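 note: 0% = median of neutral control wells and 100% = no fluorescence left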
UHRF1 MBD2 ctr: UHRF1 methylated DNA binding inhibitors, primary screen, counter-screen for MBD2 inhibitor project, biochemical, TR-FRET, human UHRF1, single concentration; UHRF1 binding to methylated oligo; inhibition, % at 4.4 µM; E3 ubiquitin-protein ligase UHRF1 (Homo sapiens), Q96T88; 370,000 compounds, 0.75% hits;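 note: UHRF1 SRA domain binding a hemimethylated CpG hairpin DNA probe; 0% = median of test compound wells and 100% = reference inhibitor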
Target sequence (Q96T88 whole entry, looked up, the tested form may be a part): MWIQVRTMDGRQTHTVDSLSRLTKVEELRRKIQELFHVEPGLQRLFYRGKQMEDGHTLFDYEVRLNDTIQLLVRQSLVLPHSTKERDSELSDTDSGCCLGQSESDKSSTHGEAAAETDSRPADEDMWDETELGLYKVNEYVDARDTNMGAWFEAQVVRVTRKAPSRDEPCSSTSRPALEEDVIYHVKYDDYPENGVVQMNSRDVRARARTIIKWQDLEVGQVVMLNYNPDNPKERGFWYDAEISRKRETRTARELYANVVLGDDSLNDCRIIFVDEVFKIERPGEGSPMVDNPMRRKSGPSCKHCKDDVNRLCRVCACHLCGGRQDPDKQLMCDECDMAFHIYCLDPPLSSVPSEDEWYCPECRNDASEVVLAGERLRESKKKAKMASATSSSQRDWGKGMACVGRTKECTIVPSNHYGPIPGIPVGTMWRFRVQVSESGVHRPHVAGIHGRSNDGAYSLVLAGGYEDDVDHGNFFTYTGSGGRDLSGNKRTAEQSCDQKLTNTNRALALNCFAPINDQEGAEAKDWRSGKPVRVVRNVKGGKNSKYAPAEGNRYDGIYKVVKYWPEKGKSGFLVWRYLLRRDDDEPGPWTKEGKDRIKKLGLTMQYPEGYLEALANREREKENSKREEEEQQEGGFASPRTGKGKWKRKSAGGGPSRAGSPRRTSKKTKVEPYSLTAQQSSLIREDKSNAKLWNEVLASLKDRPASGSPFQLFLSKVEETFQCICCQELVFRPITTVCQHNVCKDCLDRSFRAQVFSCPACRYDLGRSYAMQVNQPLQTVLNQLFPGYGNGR
MBD2 DNA inh: inhibitors of MBD2 binding to methylated DNA, primary screen, biochemical, TR-FRET, DNA-binding domain, human; AID 686964, 2013; inhibition, % at 4.4 µM; 370,000 compounds, 0.31% hits; MBD2 binding to methylated oligonucleotide; Methyl-CpG-binding domain protein 2 (Homo sapiens), Q9UBB5; in the data active = inhibition above about 13%
LEDGF integ inh: blockers of LEDGF/p75-dependent integrase strand transfer – biochemical, TR-FRET, high throughput, primary screen; HIV-1 integrase (with human LEDGF/p75); TR-FRET IN-LEDGF/p75 DNA integration, Eu/Cy5; inhibition, % at 3.7 µM; 370,000 compounds, 0.64% hits; AID 743269, 2014;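 active = inhibition above the screen-wide mean plus 3 SD, cut at about 13% in these data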;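 note: signal is the Cy5 over europium emission ratio at 671 and 618 nm; 0% = plate median of compound wells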
NSD2 inh: NSD2 histone methyltransferase inhibitors, primary screen, biochemical, AlphaScreen, single concentration, set 2 | Histone-lysine N-methyltransferase NSD2 (Homo sapiens), O96028 | NSD2 peptide methylation, 120 min | inhibition, % at 12.5 µM | 310,000 compounds, 0.54% hits | AID 743445, 2014; in the data active = inhibition above about 50%
TDP2 inh: human TDP2 enzyme inhibitors, primary screen, biochemical, epi absorbance, recombinant enzyme; Tyrosyl-DNA phosphodiesterase 2 (Homo sapiens), O95551; T5PNP hydrolysis, p-nitrophenol absorbance 415 nm; inhibition, % at 12.8 µM; 370,000 compounds, 0.34% hits; AID 720702, 2013;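 active = inhibition above the mean of all tested compounds plus 3 SD, set per campaign, cut at about 25% in these data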;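 note: 0% = DMSO with enzyme and 100% = buffer with substrate but no TDP2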
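Material: recombinant human TDP2; quantity: TDP2 enzyme at 120 nM final; medium: Tris-HCl pH 7.5 with MgCl2; compound: single concentration, 12.8 µM nominal, with 1% DMSO; incubation: 2 h enzyme incubation at 37 °C; signal: epi absorbance; measure: percent inhibition; benchmarks: high control without enzyme, low control DMSO plus TDP2; repeats: singlicate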
UHRF1 ctr MBD2: UHRF1 methylated DNA binding inhibitors, counter-screen for MBD2 inhibitor project, biochemical, TR-FRET, human UHRF1; shares compounds with MBD2 DNA inh; UHRF1 binding to methylated oligonucleotide; inhibition, % at 4.4 µM; 1,000 compounds, 25% hits; AID 720530, 2013;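 note: UHRF1 SRA domain binding a labeled hemimethylated CpG hairpin DNA; 0% = vehicle only and 100% = reference inhibitor with vehicle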
MBD2 confirm: inhibitors of MBD2 binding to methylated DNA, confirmation, biochemical, TR-FRET, DNA-binding domain, human; inhibition, % at 4.4 µM; TR-FRET MBD2-DBD binding to methylated oligonucleotide; shares compounds with MBD2 DNA inh; AID 720531, 2013; 1,000 compounds, 26% hits; in the data active = inhibition above about 14%
* marks the source's active call; other numbers are inactive results; · = no result shown. A selection: hits, their analogues and other compounds. The true share with any hit is near 1.8%. Cut-off read from the data, not from the text of the source, unless noted: active = inhibition above about 21%; inactive = the rest.

SMILES	Casp6 inh	UHRF1 MBD2 ctr	MBD2 DNA inh	LEDGF integ inh	NSD2 inh	TDP2 inh	UHRF1 ctr MBD2	MBD2 confirm
FC(F)Sc1nc2ccccc2[nH]1	0.2	-0.2	40.2*	-3.4	13.8	8.5	9.0	5.9
CC(Sc1nnc(N)s1)C(=O)c1c(N)n(C)c(=O)n(C)c1=O (stereo not drawn)	4.8	2.8	-2.9	2.3	-1.4	-3.0	·	·
CC(C)NC(=O)N1[C@@H]2CN(C(=O)C3CCC3)c3ccccc3[C@@H]2[C@@H]1CO	-0.1	·	·	·	·	·	·	·
NC(=O)C1=C[C@@H](c2csc3ccccc23)C[C@@H](OCCCCO)O1	-3.0	-4.9	14.8*	3.5	·	-3.0	-0.5	0.7
Cc1ccc(S(=O)(=O)NC(=O)Nc2cccc(S(=O)(=O)N(C)C)c2)cc1	-0.9	2.2	55.9*	-1.4	-0.9	-2.8	5.7	1.6
COc1ccc(S(=O)(=O)NCc2ccncc2)cc1NC(=O)c1ccccc1	-3.0	32.6*	15.8*	4.1	-2.2	19.0	5.0	2.4
Cc1ccc(CN2C(=O)CCSc3ccc(Cl)cc32)cc1	·	2.3	0.6	-3.0	-1.6	-5.2	·	·
c1ccc2c(c1)C1=NCCN1c1ccccc1-2	-4.5	-11.9	25.9*	-1.7	3.0	6.5	-0.6	38.7*
O=C(OCc1cc(=O)n2c(n1)sc1ccccc12)c1ccc2c(=O)n3c(nc2c1)CCC3	·	39.4*	22.0*	7.2	-0.8	-0.3	26.6*	22.3*
Cc1c2cnn(CC(=O)Nc3c(F)c(F)cc(F)c3F)c(=O)c2c(C)n1Cc1ccccc1F	4.1	15.5	13.6*	6.8	2.0	9.0	17.7	29.2*
Cc1ccc2sc(N(CCCN(C)C)C(=O)c3ccc(S(=O)(=O)N(C)Cc4ccccc4)cc3)nc2c1C	-7.5	-0.2	56.5*	-2.0	3.1	-6.1	3.5	1.0
COc1cc2nc(N3CCNCC3)nc(N)c2cc1OC	·	13.7	13.9*	-1.1	0.9	11.0	31.7*	27.3*
O=C(Nc1ncc2c(n1)CC(c1cccc(Cl)c1)CC2=O)c1ccco1 (stereo not drawn)	-1.2	85.8*	52.2*	9.2	-1.0	3.5	8.0	2.4
Cc1c(Nc2c3ccccc3nc3ccccc23)c(=O)n(-c2ccccc2)n1C	4.6	-2.4	24.4*	-4.0	-5.4	-14.4	0.6	-5.4
C/C=C/C=[N+](\[O-])C(C)/C(=N/O)c1ccc(F)cc1 (stereo not drawn)	·	4.9	14.2*	1.1	-2.1	8.4	0.7	1.0
Cc1noc(C)c1NC(=O)N(C)C[C@@H]1OCCCC[C@H](C)Oc2ccc(NC(=O)c3ccccc3)cc2C(=O)N([C@H](C)CO)C[C@H]1C	-1.0	·	·	·	·	·	·	·
O=C(COC(=O)c1ccc([N+](=O)[O-])o1)NC1CCCC1	10.2	-5.3	-8.5	2.2	4.8	13.9	·	·
COc1cccc(NC(=O)Nc2nnc(Cc3ccc(F)cc3)s2)c1	0.2	0.3	34.1*	6.5	-0.7	-7.7	6.0	4.6
O=S(=O)(N[C@@H]1CC[C@@H](CCn2cc(C3(O)CCCC3)nn2)O[C@@H]1CO)c1ccccc1	-3.3	·	·	·	·	·	·	·
CCN1[C@@H]2c3ccc(-c4ccccc4F)c(=O)n3C[C@@H]2[C@@H](CO)[C@@H]1C(=O)NC1CCCC1	-0.6	·	·	·	·	·	·	·
C/C=C/c1cnc2c(c1)C(=O)N([C@H](C)CO)C[C@H](C)[C@H](CN(C)C(=O)Nc1ccc(C(F)(F)F)cc1)O2	-0.8	·	·	·	·	·	·	·
COc1ccc(C2C3=C(CC(C)(C)CC3=O)Oc3ncn(CCO)c(=N)c32)cc1OC (stereo not drawn)	·	6.2	49.0*	-2.1	1.5	-5.2	6.9	1.5
COc1ccc(CCNC(=O)c2ccc(NC(=O)CC3SC(N4CCCC4)=NC3=O)cc2)cc1 (stereo not drawn)	-3.7	4.7	-2.6	1.2	-2.1	3.9	·	·
CCC(=O)Nc1ccc(C(=O)COC(=O)c2nc3nccc(C)n3n2)cc1	68.6*	55.5*	34.0*	10.1	6.6	-3.6	31.3*	29.9*
CN(C)CCNC(=O)c1cccc2[nH]c(-c3ccncc3)nc12	-5.4	11.1	13.2*	-1.0	·	12.7	15.6	19.8*
SMILES	Casp6 inh	UHRF1 MBD2 ctr	MBD2 DNA inh	LEDGF integ inh	NSD2 inh	TDP2 inh	UHRF1 ctr MBD2	MBD2 confirm
CC1(c2nnc(-c3ccccc3)o2)CC(c2cccnc2)=NO1 (stereo not drawn)	2.1	-1.7	-1.4	-2.8	·	2.0	·	·
COCCn1c(N)c(N(Cc2ccccc2)C(=O)c2ccc3ccccc3c2)c(=O)[nH]c1=O	1.1	26.3*	13.3*	9.6	-3.1	9.8	5.6	2.2
Cc1noc(C)c1NC(=O)N(C)C[C@@H]1Oc2c(NS(C)(=O)=O)cccc2C(=O)N([C@@H](C)CO)C[C@@H]1C	-2.4	·	·	·	·	·	·	·
CCC(C)NC(=O)C1CCN(S(=O)(=O)c2ccc3nc4c(c(C(=O)O)c3c2)CCCCC4)CC1 (stereo not drawn)	0.1	0.9	1.8	0.9	-1.9	10.7	·	·
Cc1ccc2nc(Cl)c3cc(C(=O)NCCCN4CCCC4)sc3c2c1	-68.0	-4.4	15.5*	-3.3	·	-10.8	7.9	16.4*
COc1ccccc1NC(=O)N1CC[C@@H]2[C@@H](CO)N(C)c3ccc(-c4cccc(F)c4)cc3[C@@H]21	-1.6	·	·	·	·	·	·	·
COCCNCC(O)CON=C1c2ccccc2-c2ccccc21 (stereo not drawn)	-1.7	-9.1	-0.8	2.7	0.4	4.2	·	·
CC(C)NC(=O)Cn1c(SCC(=O)c2ccc(F)cc2)nc2ccccc21	·	21.8*	14.0*	8.7	-0.1	23.4	5.6	3.3
Cc1cccc(/C(N)=N/OC(=O)Cc2cccc3ccccc23)c1	3.7	-0.1	0.6	2.1	-2.2	1.9	·	·
CCOc1nc2c(c(C)nn2-c2ccccc2)c(C)c1CCC(=O)NCCN1CCOCC1	·	·	·	·	-0.3	·	·	·
CCCCOc1ccc(C(=O)Nc2ccc(N3CCN(C(=O)C(C)C)CC3)cc2)cc1	·	-1.9	33.0*	0.5	-2.6	-12.3	7.5	3.8
Cc1cc(C)c(C#N)c(SCC(=O)Nc2ccc(S(=O)(=O)Nc3ncccn3)cc2)n1	0.1	0.6	18.0*	0.4	1.2	-9.8	11.8	3.1
